The species entered for assay [1] is Rattus norvegicus. The assay can be described thus: Inhibitory activity against 48/80 induced release of Histamine from isolated rat peritoneal mast cells at a dose of 5*10e-4 mol. It is filed as functional. A digest of the protocol:
(§1)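 Rat peritoneal cells (~10% mast cells) collected by lavage with Tris-HCl-buffered (10 mmol, pH 7.4) salt solution. The reaction was stopped on ice. Histamine was measured by o-phthalaldehyde fluorometry in duplicate, expressed as % of total minus spontaneous release, with % inhibition taken versus 48/80 alone.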

The species entered for assay [2] is Rattus norvegicus. Description: Inhibitory activity against 48/80 induced release of Histamine from isolated rat peritoneal mast cells at a dose of 10e-3 mol. It is filed as functional. A digest of the protocol:
as §1

Assay [3] is filed under the species Rattus norvegicus. Description: Inhibitory activity against 48/80 induced release of Histamine from isolated rat peritoneal mast cells at a dose of 2*10e-4 mol. Type of assay: functional. The essentials: as §1
The species entered for assay [4] is Rattus norvegicus. Description: (§2) Inhibitory activity on the compound 48/80 induced release of Histamine from isolated rat peritoneal mast cells at a dose of 5*10e-4 mol. Type of assay: functional. A digest of the protocol: as §1
For assay [5], the species on record is Rattus norvegicus. The assay can be described thus: Inhibitory activity (10e-3 mol/L) against 48/80 induced rat mast cell degranulation at a dose of 0.25ug/mL, incubated for 15 min at 37 degree C. It is filed as functional. A digest of the protocol: (§3)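 Harvested rat peritoneal mast cells were preincubated 15 min at 37 °C with test compound suspended in 0.5% CMC (final 10^-3 mol/L). Degranulation was scored by inverted phase-contrast microscopy, counting >100 mast cells. % inhibition = 100[1 − (X − Z)/(Y − Z)], where Z corrects for degranulation in control medium.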

For assay [6], the species on record is Rattus norvegicus. The assay can be described thus: Inhibitory activity against 48/80 induced release of Histamine from isolated rat peritoneal mast cells at a dose of 5*10e-4 mol; Inactive. Type of assay: functional, cell-based.
Assay [7] is filed under the species Rattus norvegicus. Description: Inhibitory activity of histamine release at 2*10e-3 mol. Type of assay: functional.
The species named for assay [8] is Rattus norvegicus. Description: Inhibitory activity on compound (in 0.5% CMC solution) 48/80 induced rat mast cell degranulation at a dose of 0.25micorg/mL, incubated for 15 min at 37 degree C. Type of assay: functional. The essentials: as §3
For assay [9], the species on record is Rattus norvegicus. Description: Inhibitory activity against 48/80 induced release of Histamine from isolated rat peritoneal mast cells at a dose of 10e-3 mol; Inactive. Type of assay: functional, cell-based. The essentials: as §1
For assay [10], the species on record is Rattus norvegicus. Described as §2. It is filed as functional. The essentials:
as §1
The source holds these as a separate data set.

The species named for assay [11] is Rattus norvegicus. Description: Inhibitory activity on the compound 48/80 induced release of Histamine from isolated rat peritoneal mast cells at a dose of 2*10e-4 mol. Type of assay: functional. The essentials:
as §1

The species entered for assay [12] is Rattus norvegicus. Description: Inhibitory activity on the compound 48/80 induced release of Histamine from isolated rat peritoneal mast cells at a dose of 10e-3 mol. It is filed as functional. The essentials: as §1
The species entered for assay [13] is Rattus norvegicus. Description: Inhibitory activity on the compound (in 0.5% CMC solution) 48/80 induced release of Histamine rat mast cell degranulation at a dose of 0.25micorg/mL, incubated for 15 min at 37 degree C. It is filed as functional. The essentials:
as §3

The source made the active and inactive calls. The calls are words filed in the database; no cut-off is given here.

Results on 32 molecules are retold here after ChEMBL document CHEMBL1121901, “Synthesis and structure-activity relationship of spiro[isochromanpiperidine] analogues for inhibition of histamine release” (1981).

In general, Inhibition refers to the relative decrease from the control value, in per cent.

`Cl.O=C1OC2(CCN(CCCc3ccccc3)CC2)Cc2ccccc21`: the Inhibition is recorded as 18% in the assay filed under Rattus norvegicus [1], 85% in the assay filed under Rattus norvegicus [2] and 5% in the assay filed under Rattus norvegicus [3].
Regarding `CCCCCCCCCCN1CCC2(CC1)Cc1ccccc1C(=O)O2`, the inhibition entry in the assay filed under Rattus norvegicus [4] was “inactive”.
For the molecule `Cl.O=C1OC2(CCN(c3ccccc3)CC2)Cc2ccccc21`, in the assay listed under Rattus norvegicus [5], the Inhibition turned out to be 29.1%.
With `O=C1OC2(CCN(C3CCCCC3)CC2)Cc2ccccc21`, the inhibition entry in the assay listed under Rattus norvegicus [6] was “inactive”.
With `C[N+]1(Cc2ccccc2)CCC2(CC1)Cc1ccccc1C(=O)O2.[I-]` (centres undefined), in the assay listed under Rattus norvegicus [7], the Inhibition was determined as 28%.
Take `Cl.O=C1OC2(CCN(CCc3ccccc3)CC2)Cc2ccccc21`: the figures for the Inhibition in the assay filed under Rattus norvegicus [1] and in the assay listed under Rattus norvegicus [2] were 6% and 86%, respectively.
As for `CCCCCN1CCC2(CC1)Cc1ccccc1C(=O)O2.Cl`, the Inhibition was found to be 35% in the assay listed under Rattus norvegicus [1], 79% in the assay filed under Rattus norvegicus [2] and 23% in the assay filed under Rattus norvegicus [3].
On to `CN1CCC2(CC1)COC(=O)c1ccccc12`, for which the inhibition entry in the assay filed under Rattus norvegicus [6] was “inactive”.
Regarding `CN1CCC2(CC1)COCc1ccccc12`, the inhibition result in the assay filed under Rattus norvegicus [6] is “inactive”.
Turning to `O=C1OC2(CCC(Cc3ccccc3)CC2)Cc2ccccc21` (centres undefined), the Inhibition in the assay listed under Rattus norvegicus [8] was 52%.
Regarding `CCCCCCCCN1CCC2(CC1)Cc1ccccc1C(=O)O2`, the inhibition result in the assay listed under Rattus norvegicus [4] was “inactive”.
On to `OCC1(c2ccccc2)CCN(Cc2ccccc2)CC1`, for which, in the assay filed under Rattus norvegicus [9], the inhibition result was “inactive”.
For `CN1CCC2(CC1)Cc1ccccc1C(=O)O2`, the inhibition result in the assay filed under Rattus norvegicus [6] is “inactive”.
In the case of `CC(C)CN1CCC2(CC1)Cc1ccccc1C(=O)O2`, the inhibition result in the assay listed under Rattus norvegicus [6] was “inactive”.
Still for that read-out and setting: the same measure for `O=C1OC2(CCNCC2)Cc2ccccc21`: “inactive”.
`O=C([O-])c1cc(=O)c2c(OCC(O)COc3cccc4oc(C(=O)[O-])cc(=O)c34)cccc2o1.[Na+].[Na+]` [CROMOLYN SODIUM]: the Inhibition turned out to be 58% in the assay listed under Rattus norvegicus [1], 80% in the assay listed under Rattus norvegicus [2] and 31% in the assay listed under Rattus norvegicus [3].
For the molecule `C=CCN1CCC2(CC1)OC(=O)c1ccccc1C2C(=O)OCC` (centres undefined), the inhibition entry in the assay listed under Rattus norvegicus [6] was “inactive”.
For `Cl.O=C1OC2(CCN(CC3CCCCC3)CC2)Cc2ccccc21`, the Inhibition in the assay filed under Rattus norvegicus [1] was determined as 47%; in the assay filed under Rattus norvegicus [2], 83%.
Consider `CCOC(=O)C1c2ccccc2C(=O)OC12CCN(C)CC2` (centres undefined), for which the inhibition entry in the assay filed under Rattus norvegicus [6] was “inactive”.
In the case of `Cl.c1ccc(CCN2CCC3(CC2)COCc2ccccc23)cc1`, the Inhibition is given as 96% in the assay listed under Rattus norvegicus [1], 100% in the assay listed under Rattus norvegicus [2] and 28% in the assay filed under Rattus norvegicus [3].
As for `CCCN1CCC2(CC1)Cc1ccccc1C(=O)O2`, the inhibition entry in the assay listed under Rattus norvegicus [6] is “inactive”.
Regarding `CCCCCCCN1CCC2(CC1)Cc1ccccc1C(=O)O2.Cl`, the figures for the Inhibition in the assay filed under Rattus norvegicus [10], in the assay filed under Rattus norvegicus [11] and in the assay listed under Rattus norvegicus [12] were 100%, 64% and 100%, respectively.
For `CN1CCC(CO)(c2ccccc2)CC1`, in the assay filed under Rattus norvegicus [9], the inhibition result is “inactive”.
On to `CN(CCC1(C)COCc2ccccc21)Cc1ccccc1` (centres undefined), for which the Inhibition in the assay filed under Rattus norvegicus [13] is given as -8%.
As to `O=C1OCC2(CCN(CCc3ccccc3)CC2)c2ccccc21`, the figures for the Inhibition in the assay filed under Rattus norvegicus [1], in the assay listed under Rattus norvegicus [2] and in the assay listed under Rattus norvegicus [3] were 94%, 100% and 15%, respectively.
Regarding `OCC1(c2ccccc2)CCN(CCc2ccccc2)CC1`, the Inhibition in the assay filed under Rattus norvegicus [2] is reported as 49%.
In the case of `Cl.O=C1OCC2(CCN(Cc3ccccc3)CC2)c2ccccc21`, the values for the Inhibition in the assay filed under Rattus norvegicus [10] and in the assay listed under Rattus norvegicus [3] were 31% and 5%, respectively.
As to `C=CCN1CCC2(CC1)Cc1ccccc1C(=O)O2`, in the assay listed under Rattus norvegicus [6], the inhibition entry was “inactive”.
Consider `CCCCCCN1CCC2(CC1)Cc1ccccc1C(=O)O2.Cl`, for which the results for the Inhibition in the assay listed under Rattus norvegicus [1] and in the assay listed under Rattus norvegicus [3] were 67% and 32%, respectively.
For the molecule `CCCCN1CCC2(CC1)Cc1ccccc1C(=O)O2.Cl`, the values for the Inhibition in the assay filed under Rattus norvegicus [1], in the assay filed under Rattus norvegicus [2] and in the assay filed under Rattus norvegicus [3] were 43%, 85% and 18%, respectively.
Take `CCOC(=O)C1c2ccccc2C(=O)OC12CCN(Cc1ccccc1)CC2.Cl` (centres undefined): the Inhibition in the assay listed under Rattus norvegicus [1] was 12%; in the assay listed under Rattus norvegicus [2] it was 84%.
For `Cl.O=C1OC2(CCN(Cc3ccccc3)CC2)Cc2ccccc21`, the Inhibition in the assay filed under Rattus norvegicus [1] is given as 40%; in the assay listed under Rattus norvegicus [2], 76%; in the assay filed under Rattus norvegicus [13], 94.5%; in the assay filed under Rattus norvegicus [3], 20%.
